# Measurements gathered from unrelated publications.
# Compare with care: the assays were run in different laboratories.
# CYP2D6: Cytochrome P450 2D6 (CYP2D6, Homo sapiens, UniProt P10635)
# gag-pol integrase: Gag-Pol polyprotein, integrase (gag-pol, Human immunodeficiency virus 1, UniProt P12497)
# Tumor necrosis factor receptor superfamily member 9: Tumor necrosis factor receptor superfamily member 9 (Homo sapiens, UniProt Q07011)
# PPARA: Peroxisome proliferator-activated receptor alpha (PPARA, Homo sapiens, UniProt Q07869)
Structure (SMILES),target,assay,system,setting,endpoint,result
Cc1c(Cc2ccc(C(F)(F)F)nc2)c[nH]c1C(=O)NC(C)c1cnn(C)c1 (stereo not drawn),CYP2D6,"enzyme activity, inhibitor","human, liver microsomes",,IC50,12.7 µM
O=C(O)c1cc[c]([Hg][Cl])cc1,"Beta-lactamase TEM (bla, Escherichia coli, UniProt P62593)","enzyme activity, inhibitor",,,IC50,> 30 µM
[Cd+2],"Protein phosphatase 1A (PPM1A, Homo sapiens, UniProt P35813, D239A)","enzyme activity, inhibitor, absorbance",,pH 8,Ki,5.22 µM
CC(C)C[C@H](NC(=O)[C@H](Cc1ccccc1)NC(=O)[C@H](Cc1ccc(O)cc1)NC(=O)CNC(=O)[C@H](CCCCN)NC(=O)[C@H](CO)NC(=O)[C@H](CCC(N)=O)NC(=O)CNC(=O)[C@@H](NC(=O)[C@H](CO)NC(=O)[C@@H]1CCCN1C(=O)[C@H](CO)NC(=O)[C@H](CCC(N)=O)NC(=O)[C@H](Cc1ccc(O)cc1)NC(=O)[C@H](CCC(=O)O)NC(=O)[C@H](C)NC(=O)[C@H](CCCCN)NC(=O)[C@@H](N)Cc1ccccc1)C(C)C)C(=O)N[C@@H](Cc1ccccc1)C(=O)N[C@@H](CCCNC(=N)N)C(=O)N1CCC[C@H]1C(=O)N[C@@H](CCCNC(=N)N)C(=O)N[C@@H](CC(N)=O)C(N)=O,"Neuromedin-U receptor 2 (NMUR2, Homo sapiens, UniProt Q9GZQ4)","ligand displacement, radioligand",,cell membranes,IC50,4e-05 µM
O=C(Cc1ccccc1)N[C@H](C(=O)O)[C@@H]1N=C(C(=O)O)C(CSC(C(=O)O)c2ccccc2)CS1 (stereo partly drawn),"Metallo-beta-lactamase VIM-2 (VIM-2, Escherichia coli, UniProt Q5U7L7)","enzyme activity, inhibitor, absorbance",,,IC50,65.6 µM
O=C(O)[C@H](Cc1ccc2ccccc2c1)NC(=O)C1(c2ccc3ccccc3c2)CCN(CCC(F)(F)F)CC1,gag-pol integrase,"enzyme activity, inhibitor, TR-FRET",,,IC50,180 µM
CCCC[C@@H]1NC(=O)[C@H](Cc2ccc(O)cc2)NC(=O)[C@@H]2CCCN2C(=O)[C@H](CC(=O)O)NC(=O)[C@H](C)NC(=O)[C@H](Cc2ccccc2)NC(=O)[C@@H]2CSCCC(=O)N3CN(CN(C3)C(=O)CCSC[C@H](NC(C)=O)C(=O)N[C@@H](CC(C)(C)C)C(=O)N3CCC[C@H]3C(=O)N[C@@H](CCC(=O)O)C(=O)N[C@H](CCCCNC(=O)CCc3cn(CCOCCOCCOCCOCCOCCC(=O)N[C@H]4CSCCC(=O)N5CN6CN(C5)C(=O)CCSC[C@H](NC(=O)[C@@H](CC(=O)O)NC(=O)[C@H](Cc5cccc7ccccc57)NC(=O)[C@@H]5CCCN5C4=O)C(=O)N[C@@H](CCSC)C(=O)N[C@@H](CCCCNC(=N)N)C(=O)N[C@@H](CC(=O)O)C(=O)N[C@@H](Cc4c[nH]c5ccccc45)C(=O)N[C@@H](CO)C(=O)N[C@@H]([C@@H](C)O)C(=O)N4CCC[C@H]4C(=O)N4C[C@H](O)C[C@H]4C(=O)N[C@@H](Cc4c[nH]c5ccccc45)C(=O)N[C@H](C(N)=O)CSCCC6=O)nn3)C(=O)N3CCC[C@H]3C(=O)N[C@@H](Cc3ccc(O)cc3)C(=O)N2)C(=O)CCSC[C@@H](C(N)=O)NC1=O,Tumor necrosis factor receptor superfamily member 9,"binding, SPR",,,Kd,0.00447 µM
CC(C)Oc1cccnc1N(C)C1CCN(Cc2ccc(I)cc2)CC1,"D(2) dopamine receptor (Drd2, Rattus norvegicus, UniProt P61169)","ligand displacement, radioligand",,cell membranes,Ki,0.085 µM
O=C(O)C(F)(F)C(F)(F)C(F)(F)C(F)(F)C(F)(F)C(F)(F)C(F)(F)F,PPARA,"reporter gene, agonist, luciferase",,,EC50,9.5 µM
CC(c1ccccc1)n1cc(-c2ncccn2)c(=O)[nH]c1=O (stereo not drawn),"Hepatocyte growth factor receptor (MET, Homo sapiens, UniProt P08581)",binding,,,Kd,2.51 µM
O=C(O)[C@H](Cc1ccc2ccccc2c1)NC(=O)C1(c2ccc(F)cc2)CCN(CCC(F)(F)F)CC1,gag-pol integrase,"enzyme activity, inhibitor, TR-FRET",,,IC50,206 µM
CCCC[C@@H]1NC(=O)[C@H](Cc2ccc(O)cc2)NC(=O)[C@@H]2CCCN2C(=O)[C@H](CC(=O)O)NC(=O)[C@H](C)NC(=O)[C@H](Cc2ccccc2)NC(=O)[C@@H]2CSCCC(=O)N3CN(CN(C3)C(=O)CCSC[C@@H](C(=O)N[C@@H](CNC(=O)CCOCCOCCOCCOCCOCCn3cc(CCC(=O)N[C@H]4CSCCC(=O)N5CN6CN(C5)C(=O)CCSC[C@H](NC(=O)[C@@H](CC(=O)O)NC(=O)[C@H](Cc5cccc7ccccc57)NC(=O)[C@@H]5CCCN5C4=O)C(=O)N[C@@H](CCSC)C(=O)N[C@@H](CCCCNC(=N)N)C(=O)N[C@@H](CC(=O)O)C(=O)N[C@@H](Cc4c[nH]c5ccccc45)C(=O)N[C@@H](CO)C(=O)N[C@@H]([C@@H](C)O)C(=O)N4CCC[C@H]4C(=O)N4C[C@H](O)C[C@H]4C(=O)N[C@@H](Cc4c[nH]c5ccccc45)C(=O)N[C@H](C(N)=O)CSCCC6=O)nn3)C(N)=O)NC1=O)C(=O)CCSC[C@H](NC(C)=O)C(=O)N[C@@H](CC(C)(C)C)C(=O)N1CCC[C@H]1C(=O)N[C@@H](CCC(=O)O)C(=O)N[C@H](C)C(=O)N1CCC[C@H]1C(=O)N[C@@H](Cc1ccc(O)cc1)C(=O)N2,Tumor necrosis factor receptor superfamily member 9,"binding, SPR",,,Kd,0.0034 µM
Cc1cc(SCc2sc(-c3ccc(C(F)(F)F)c(F)c3)nc2C)ccc1OCC(=O)O,PPARA,"reporter gene, agonist, luciferase",,,EC50,1.3 µM
O=C(O)[C@H](Cc1ccccc1)NC(=O)C1(c2ccc3ccccc3c2)CCN(Cc2ccccc2)CC1,gag-pol integrase,"enzyme activity, inhibitor, TR-FRET",,,IC50,353 µM
CC(=O)N[C@@H](CC(C)C)C(=O)N[C@@H](CC(C)C)C(=O)N[C@@H](CC(C)C)C(=O)N[C@@H](CCCN=C(N)N)C(=O)N[C@H](C(=O)N[C@@H](CCCCN)C(=O)N[C@@H](CCCN=C(N)N)C(N)=O)C(C)C,"Neuroendocrine convertase 2 (Homo sapiens, UniProt P16519)","enzyme activity, inhibitor",,,Ki,0.5 µM
CCCC[C@@H]1NC(=O)[C@H](Cc2ccc(O)cc2)NC(=O)[C@@H]2CCCN2C(=O)[C@H](CC(=O)O)NC(=O)[C@H](C)NC(=O)[C@H](Cc2ccccc2)NC(=O)[C@@H]2CSCCC(=O)N3CN(CN(C3)C(=O)CCSC[C@@H](C(=O)N[C@@H](C)C(N)=O)NC1=O)C(=O)CCSC[C@H](NC(C)=O)C(=O)N[C@@H](CC(C)(C)C)C(=O)N1CCC[C@H]1C(=O)N[C@@H](CCC(=O)O)C(=O)N[C@H](CCCCNC(=O)CCc1cn(CCOCCOCCOCCOCCOCCC(=O)N[C@H]3CSCCC(=O)N4CN5CN(C4)C(=O)CCSC[C@H](NC(=O)[C@@H](CCC(=O)O)NC(=O)[C@H](Cc4cccc6ccccc46)NC(=O)[C@@H]4CCCN4C3=O)C(=O)N[C@@H](CC(C)C)C(=O)N[C@@H](CCCCNC(=N)N)C(=O)N[C@@H](CC(=O)O)C(=O)N[C@@H](Cc3c[nH]c4ccccc34)C(=O)N[C@@H](CO)C(=O)N[C@@H]([C@@H](C)O)C(=O)N3CCC[C@H]3C(=O)N3C[C@H](O)C[C@H]3C(=O)N[C@@H](Cc3c[nH]c4ccccc34)C(=O)N[C@H](C(N)=O)CSCCC5=O)nn1)C(=O)N1CCC[C@H]1C(=O)N[C@@H](Cc1ccc(O)cc1)C(=O)N2,Tumor necrosis factor receptor superfamily member 9,"binding, SPR",,,Kd,0.0084 µM
Cc1c(C2(c3ccc(C(F)(F)F)nc3)CC2)c[nH]c1C(=O)NC(C)c1c[nH]cn1 (stereo not drawn),CYP2D6,"enzyme activity, inhibitor","human, liver microsomes",,IC50,0.32 µM
O=C(O)C(F)(F)C(F)(F)C(F)(F)C(F)(F)C(F)(F)C(F)(F)F,PPARA,"reporter gene, agonist, luciferase",,,EC50,45 µM
CC[C@H](C)[C@H](NC(=O)[C@H](CCCNC(=N)N)NC(=O)[C@H](CC(C)C)NC(=O)[C@@H](N)Cc1ccccc1)C(=O)N[C@@H](CCCNC(=N)N)C(=O)N1CCC[C@H]1C(=O)N[C@@H](CCCCN)C(=O)O,"Alpha-1B adrenergic receptor (ADRA1B, Homo sapiens, UniProt P35368)","cell-free assay, radioligand",,,Ki,6.9 µM
O=S(=O)(O)C(F)(F)C(F)(F)OC(F)(C(F)(F)F)C(F)(F)OC(F)C(F)(F)F (stereo not drawn),PPARA,"reporter gene, agonist, luciferase",,,EC50,24 µM
CCCC[C@@H]1NC(=O)[C@H](Cc2ccc(O)cc2)NC(=O)[C@@H]2CCCN2C(=O)[C@H](CC(=O)O)NC(=O)[C@H](C)NC(=O)[C@H](Cc2ccccc2)NC(=O)[C@@H]2CSCCC(=O)N3CN(CN(C3)C(=O)CCSC[C@@H](C(=O)N[C@@H](C)C(N)=O)NC1=O)C(=O)CCSC[C@H](NC(C)=O)C(=O)N[C@@H](CC(C)(C)C)C(=O)N1CCC[C@H]1C(=O)N[C@@H](CCC(=O)O)C(=O)N[C@H](CCCCNC(=O)CCc1cn(CCOCCOCCOCCOCCOCCC(=O)NCCCC[C@H]3NC(=O)[C@H](Cc4cccc5ccccc45)NC(=O)[C@@H]4CCCN4C(=O)[C@@H](NC(C)=O)CSCCC(=O)N4CN5CN(C4)C(=O)CCSC[C@H](NC3=O)C(=O)N[C@@H](CCSC)C(=O)N[C@@H](CCCCNC(=N)N)C(=O)N[C@@H](Cc3c[nH]cn3)C(=O)N[C@@H](Cc3c[nH]c4ccccc34)C(=O)N[C@@H](CO)C(=O)N[C@@H]([C@@H](C)O)C(=O)N3CCC[C@H]3C(=O)N3C[C@H](O)C[C@H]3C(=O)N[C@@H](Cc3c[nH]c4ccccc34)C(=O)N[C@H](C(N)=O)CSCCC5=O)nn1)C(=O)N1CCC[C@H]1C(=O)N[C@@H](Cc1ccc(O)cc1)C(=O)N2,Tumor necrosis factor receptor superfamily member 9,"binding, SPR",,,Kd,0.0032 µM
